# Test results published in paper PMC9675722 (Cell chemical biology, 2022).
# How the values were obtained:
# ERK5 [1] = molecular target: T1, ERK5 (Homo sapiens, UniProt Q13164); experiment: ERK5 degradation in MOLT4 cells; assay type: cell-based; details: 5 hours, 5 μM or greater
# panel of 468 kinases = experiment: scanMAX KINOMEscan selectivity panel; assay type: binding; details: 1 μM
# BT-474 cells = experiment: CellTiter-Glo proliferation assay, BT-474; assay type: cell-based, Human; details: Homo sapiens, BT-474, 72 h, read-out: anti-proliferative EC50
# panel of 750 cell lines = experiment: PRISM platform anti-proliferative screen; assay type: cell-based; details: read-out: IC50 values in PRISM screen
# IL-8 secretion = experiment: IL-8 ELISA, LPS-stimulated HUVECs; assay type: cell-based, Human; details: LPS 10 μg/mL 6 hours
# Summary of the method: (§1)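 HUVECs were seeded at 30,000–60,000 cells/well and pre-treated with test compound for 5 or 24 h. They were then stimulated with E. coli O111:B4 LPS at 10 μg/mL for 6 h. Secreted IL-6 or IL-8 in the supernatant was quantified by sandwich ELISA kits per the manufacturer. Statistics used two-way ANOVA with Bonferroni correction.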
# ERK5 [2] = molecular target: T1, ERK5; experiment: ERK5 degradation in HUVECs; assay type: cell-based
# Summary of the method: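 HUVECs (pooled primary, in vascular cell basal medium with VEGF growth kit and pen-strep, 37 °C, 5% CO2) were treated with test compound for 5 or 24 h. Lysates were BCA-normalised and separated on 4–12% Bis-Tris gels, then transferred to nitrocellulose. ERK5 and actin were probed overnight at 4 °C with IRDye secondary detection. Blots are representative of 2 biological replicates.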
# MM.1S cells = experiment: CellTiter-Glo proliferation assay, MM.1S basal; assay type: cell-based; details: Homo sapiens, MM1.S, 72 h, read-out: anti-proliferative EC50
# Summary of the method: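 MM.1S cells, unstimulated, were grown in RPMI with 10% heat-inactivated FBS. They were plated at 500–1000 cells/well and exposed to test compound across a concentration series for 72 h. Viability was read by CellTiter-Glo luminescence. EC50 came from nonlinear regression curve fitting.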
# BRD4 = BRD4 (Homo sapiens, UniProt O60885); experiment: BRD4 immunoblot in MOLT4 cells; assay type: cell-based; details: 5 hours
# Summary of the method: (§2)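 MOLT4 cells (RPMI, 10% heat-inactivated FBS, pen-strep, 37 °C, 5% CO2) were exposed to test compound at a range of concentrations for 5 h. Lysis was in M-PER with protease and phosphatase inhibitors, and lysates were BCA-normalised. Samples were run on 4–12% Bis-Tris gels and blotted to nitrocellulose. ERK5, BRD4, AURKA and actin antibodies were applied overnight at 4 °C. Detection was by IRDye secondaries. Blots are representative of 2–3 biological replicates.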
# MOLT4 cells = experiment: global quantitative TMT MS proteomics in MOLT4 cells; assay type: cell-based, Human; details: MOLT4, 100 nM, 5 hours, ~7,700 proteins quantified
# Summary of the method: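 MOLT4 cells were treated for 5 h with test compound (250 nM, or 100 nM for one degrader) or DMSO (biological triplicate), then harvested by centrifugation. TMT-labelled tryptic peptides were analysed by LC-MS3 on an Orbitrap Fusion Lumos using a 190 min 6–27% acetonitrile gradient. Spectra were searched against Swissprot human. Proteins with ≥2 unique peptides were kept, and abundance relative to DMSO was computed by limma.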
# ERK5 [3] = molecular target: T1, ERK5; experiment: KdELECT biochemical binding assay
# Summary of the method: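 Binding constants to ERK5 were determined in an outsourced KdELECT kinase binding assay from an 11-point dose–response curve.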
# AURKA = molecular target: T2, AURKA (Homo sapiens, UniProt O14965); experiment: AURKA immunoblot in MOLT4 cells; assay type: cell-based; details: 5 hours
# T2 sequence (O14965 1-403): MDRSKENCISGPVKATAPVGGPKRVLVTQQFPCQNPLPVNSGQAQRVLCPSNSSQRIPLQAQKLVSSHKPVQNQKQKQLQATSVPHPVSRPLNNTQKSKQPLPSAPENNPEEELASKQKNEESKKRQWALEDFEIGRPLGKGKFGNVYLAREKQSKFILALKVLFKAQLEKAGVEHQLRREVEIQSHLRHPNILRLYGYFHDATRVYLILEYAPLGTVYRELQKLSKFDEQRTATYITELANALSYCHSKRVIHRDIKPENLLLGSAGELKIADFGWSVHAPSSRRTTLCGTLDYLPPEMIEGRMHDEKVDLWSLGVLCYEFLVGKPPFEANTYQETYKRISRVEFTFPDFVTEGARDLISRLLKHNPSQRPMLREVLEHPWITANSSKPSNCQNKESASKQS
# Summary of the method: as §2
# SNU-449 cells = experiment: CellTiter-Glo proliferation assay, SNU-449; assay type: cell-based, Human; details: Homo sapiens, SNU-449, 72 h, read-out: anti-proliferative EC50
# [4] = tested on: IL-6 stimulated MM.1S cells; experiment: IL-6-induced MM.1S proliferation; assay type: cell-based, Human; details: 500 nM and 1 μM, 5 nM IL-6, 3d
# Summary of the method: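 MM.1S cells at 10,000 cells/well were pre-treated for 5 h with test compound at 500 nM or 1 μM. Recombinant human IL-6 (5 nM) was then added. After 72 h, proliferation was read by CellTiter-Glo. Data are mean with standard deviation of three biological replicates.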
# IL-6 secretion = experiment: IL-6 ELISA, LPS-stimulated HUVECs; assay type: cell-based, Human; details: LPS 10 μg/mL 6 hours
# Summary of the method: as §1
# T1 sequence (Q13164 whole entry): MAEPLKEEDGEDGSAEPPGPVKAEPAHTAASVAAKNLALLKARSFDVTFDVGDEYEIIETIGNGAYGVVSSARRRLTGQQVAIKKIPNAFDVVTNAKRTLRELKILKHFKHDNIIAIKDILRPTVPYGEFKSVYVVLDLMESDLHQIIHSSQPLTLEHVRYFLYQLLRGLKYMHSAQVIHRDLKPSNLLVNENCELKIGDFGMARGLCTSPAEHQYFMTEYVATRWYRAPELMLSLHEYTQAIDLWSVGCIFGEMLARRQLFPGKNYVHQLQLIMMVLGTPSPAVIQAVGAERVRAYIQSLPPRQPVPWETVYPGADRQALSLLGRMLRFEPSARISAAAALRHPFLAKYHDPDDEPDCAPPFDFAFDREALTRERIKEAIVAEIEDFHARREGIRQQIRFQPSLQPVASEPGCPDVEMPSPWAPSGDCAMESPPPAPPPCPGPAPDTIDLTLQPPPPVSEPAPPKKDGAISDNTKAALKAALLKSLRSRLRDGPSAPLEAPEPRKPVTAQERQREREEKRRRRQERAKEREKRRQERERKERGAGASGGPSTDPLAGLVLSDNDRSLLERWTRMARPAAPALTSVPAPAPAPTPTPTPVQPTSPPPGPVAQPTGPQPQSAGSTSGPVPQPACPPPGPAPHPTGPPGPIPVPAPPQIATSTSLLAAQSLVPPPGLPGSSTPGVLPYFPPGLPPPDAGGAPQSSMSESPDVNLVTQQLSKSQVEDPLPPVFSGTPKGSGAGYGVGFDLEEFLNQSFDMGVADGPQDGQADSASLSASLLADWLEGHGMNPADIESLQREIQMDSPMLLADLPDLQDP
smiles,measurement,setting,value
"Cc1ncsc1-c1ccc([C@H](C)NC(=O)[C@@H]2C[C@@H](O)CN2C(=O)[C@@H](NC(=O)CCCCCN2CCN(c3ccc4c(C5CCN(C(=O)c6ccc(OC(F)(F)F)cc6N)CC5)ncnc4c3)CC2)C(C)(C)C)cc1 [INY-06-061, (2S,4R)-1-((S)-2-(6-(4-(4-(1-(2-amino-4-(trifluoromethoxy)benzoyl)piperidin-4-yl)quinazolin-7-yl)piperazin-1-yl)hexanamido)-3,3-dimethylbutanoyl)-4-hydroxy-N-((S)-1-(4-(4-methylthiazol-5-yl)phenyl)ethyl)pyrrolidine-2-carboxamide]",ERK5 degradation at high concentration (hook effect),ERK5 [1],diminished ERK5 degradation
same,potential off-target kinases,panel of 468 kinases,"weak inhibition of potential off-targets (AXL, CDK19, SgK110, CDKL2, and AURKC)"
same,biochemical selectivity profile across the kinome,panel of 468 kinases; 468 kinases,high selectivity for ERK5
same,EC50,BT-474 cells,> 20 µM
same,IC50,panel of 750 cell lines,> 1 µM
same,IL-8 secretion upon LPS stimulation,IL-8 secretion; 5-hour pre-treatment,did not significantly suppress
same,IL-8 secretion upon LPS stimulation,IL-8 secretion; 24-hour pre-treatment,no effect
same,ERK5 protein level,"ERK5 [2]; 1 μM, 5-hour treatment",potent downregulation of ERK5
same,ERK5 degradation,ERK5 [2]; 24 hours,maintained for 24 hours
same,EC50,MM.1S cells,6 µM
same,BRD4 protein levels,BRD4,did not destabilize
same,"proteins significantly downregulated, proteomics",MOLT4 cells,ERK5 (MAPK7) was the only protein whose abundance was significantly downregulated
same,Kd,ERK5 [3],0.012 µM
same,AURKA protein levels,AURKA,did not destabilize
same,EC50,SNU-449 cells,> 20 µM
same,effect on IL-6-induced proliferation,[4],no effect
same,IL-6 secretion upon LPS stimulation,IL-6 secretion; 5-hour pre-treatment,did not significantly suppress
same,IL-6 secretion upon LPS stimulation,IL-6 secretion; 24-hour pre-treatment,no effect
